Laboratory results from PMC4656071 (Biochemical pharmacology, 2015).
Each block holds one compound with its values, some of them ahead of it.

Legend:
Human sEH = target: T1, Human sEH (Homo sapiens, UniProt P34913); test: sEH activity assay; assay type: biochemical; conditions: fluorescent assay for sEH inhibition, from Table 3 (human and mouse sEH)
T1 sequence (P34913 1-555): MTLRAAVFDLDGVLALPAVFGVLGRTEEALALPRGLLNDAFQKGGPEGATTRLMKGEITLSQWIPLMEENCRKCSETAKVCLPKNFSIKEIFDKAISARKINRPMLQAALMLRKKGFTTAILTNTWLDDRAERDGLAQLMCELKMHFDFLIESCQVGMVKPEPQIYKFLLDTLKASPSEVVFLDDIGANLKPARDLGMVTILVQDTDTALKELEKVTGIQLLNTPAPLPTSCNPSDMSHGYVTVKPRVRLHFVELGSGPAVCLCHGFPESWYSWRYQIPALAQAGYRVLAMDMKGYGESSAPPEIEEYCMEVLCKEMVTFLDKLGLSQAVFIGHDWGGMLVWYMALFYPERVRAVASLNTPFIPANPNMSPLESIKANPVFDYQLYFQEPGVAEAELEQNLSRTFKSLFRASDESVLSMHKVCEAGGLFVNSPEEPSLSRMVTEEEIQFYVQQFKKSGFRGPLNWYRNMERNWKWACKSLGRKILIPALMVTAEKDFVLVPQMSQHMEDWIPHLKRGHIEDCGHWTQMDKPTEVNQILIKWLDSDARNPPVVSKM

CYP3A4 = test: Recombinant human CYPs incubation, CYP3A4; assay type: in vitro ADME; conditions: 1 μM AEPU, 20 pmol/ml CYP, 30 min
In short: (§1)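 Recombinant human CYPs (20 pmol/ml) with 1 μM test compound in 100 mM sodium phosphate pH 7.4, preincubated 5 min at 37 °C. NADPH-generating system added; incubated 0 and 30 min. Stopped with 200 nM internal standard in methanol; LC-MS/MS. Metabolites compared as response-area ratio to internal standard.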

[1] = Blood level-time course of AEPU and its metabolites after oral dosing in mice; assay type: in vivo, male swiss webster mice
[2] = animal models; cited from earlier work
CYP2D6 = test: Recombinant human CYPs incubation, CYP2D6; assay type: in vitro ADME; conditions: 1 μM AEPU, 20 pmol/ml CYP, 30 min
In short: as §1

CYP 3A4 = assay type: in vitro ADME, human; conditions: 10 uM ketoconazole, 30 min, 37°C
[3] = 5 mg/kg for mouse and rat, 0.3 mg/kg for dog; cited from earlier work
[4] = assay type: in vitro ADME, rat, human; conditions: incubated in vitro without NADPH
sEH = conditions: cited from earlier work
[5] = In vivo metabolism study of AEPU, rat urine by LC-MS; parameters: species or system rat (Sprague Dawley); conditions: rats, oral 10 mg/kg AEPU, urine 24 h after treatment

potency lower compared to AEPU (Human sEH): 30–100 fold
SMILES: CCOCCOCCOCCCCCNC(=O)NC12CC3CC(CC(O)(C3)C1)C2 [M2]

role of CYP3A4 in the in vitro metabolism of AEPU (CYP3A4): major enzyme
metabolism in vivo (in words) ([1]; oral 10 mg/kg, multiple metabolites observed after 30 minutes): metabolized rapidly
role of CYP2D6 in the in vitro metabolism of AEPU (CYP2D6): minor enzyme
metabolism of AEPU in human liver S9 fraction with ketoconazole (CYP 3A4): ceased
metabolite formation in vitro without NADPH [4]: failed to generate metabolites
SMILES: CCOCCOCCOCCCCCNC(=O)NC12CC3CC(CC(C3)C1)C2 [AEPU, 1-adamantan-1-yl-3-(5-(2-(2-ethoxyethoxy)ethoxy)pentyl)urea]
blood level of AEPU through the whole time course [2]: undetectable
area under curve after oral administration, comparison of species [3]: largest area under curve for dog, and then rat, while under detection limitation for mouse

SMILES: O=C(O)CCCNC(=O)NC12CC3CC(CC(C3)C1)C2 [4-(3-adamantan-1-yl-ureido)butanoic acid]
inhibitory potency on sEH (in words) (sEH): very weak

SMILES: O=C(O)CCNC(=O)NC12CC3CC(CC(C3)C1)C2 [M15, 3-(3-adamantyl-ureido)-propanoic acid]
blood level 6 hours post administration ([1]; oral 10 mg/kg AEPU, mouse whole blood, 6 hours): under the detection limitation
occurrence in rat urine [5]: major metabolite
